Source: ChEMBL document CHEMBL2146407, “Development of erlotinib derivatives as CIP2A-ablating agents independent of EGFR activity” (Bioorg Med Chem, 2012)
Activity calls are given as the source filed them. The calls are words filed in the database; no cut-off is given here.

What was measured:
SK-HEP1 [1] = test: Inhibition of CIP2A expression in human SKHEP1 cells at 20 uM after 24 hrs by Western blot analysis; type: functional, cell-based
In short: (§1)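 SK-Hep-1 cells (3 × 10^5 per 60 mm dish) were treated 24 h, in the primary screen at 20 μM. Lysates were loaded at 40 μg per lane and blotted for CIP2A against actin.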

SK-HEP1 [2] = test: Cytotoxicity against human SKHEP1 cells assessed as growth inhibition after 48 hrs by MTT assay; type: functional, cell-based; settings: SK-HEP1, 48 h
In short: (§2)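 MTT read-out in SK-Hep-1 cells kept in DMEM with 10% FBS, penicillin/streptomycin and amphotericin B at 37 °C under 5% CO2. Reduced dye solubilized in DMSO and absorbance read at 570 nm. The concentration giving 50% growth inhibition was interpolated from dose–response curves.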

[3] = target: T1, Epidermal growth factor receptor (Homo sapiens, UniProt P00533); test: Inhibition of EGFR phosphorylation in human PC9 cells after 24 hrs by Western blot analysis; type: cell-based, PC-9
SK-HEP1 [4] = test: Cytotoxicity against human SKHEP1 cells assessed as cell death after 48 hrs by MTT assay; type: functional, cell-based; settings: SK-HEP1, 48 h; in short: as §2
SK-HEP1 [5] = test: Induction of apoptosis in human SKHEP1 cells assessed as accumulation at sub-G1 phase at 5 uM after 24 hrs by propidium iodide staining based flow cytometry; type: functional, cell-based
In short: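 SK-Hep-1 cells were treated 24 h at 5 μM, then trypsinized, pelleted, washed in PBS and stained with propidium iodide. Apoptotic cells were counted by flow cytometry as the sub-G1 fraction. Mean of n = 3 with SD; P <0.05 taken as significant.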

[6] = target: Protein CIP2A (Homo sapiens) (UniProt Q8TCG1); test: Inhibition of CIP2A-mediated PP2A-dependent AKT phosphorylation in human SKHEP1 cells at 5 uM after 30 hrs by Western blot analysis; type: cell-based; settings: SK-HEP1
In short: (§3)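 SK-Hep-1 cells (3 × 10^5 per 60 mm dish) were exposed to 5 μM for 30 h. Lysates were loaded at 40 μg per lane and immunoblotted for CIP2A, phospho-Akt, PARP and actin.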

[7] = target: Protein CIP2A (Homo sapiens) (UniProt Q8TCG1); test: Inhibition of CIP2A in human SKHEP1 cells at 5 uM after 30 hrs by Western blot analysis; type: cell-based; settings: SK-HEP1; in short: as §3
SK-HEP1 [8] = test: Induction of apoptosis in human SKHEP1 cells assessed as increase in PARP cleavage at 5 uM after 30 hrs by Western blot analysis; type: functional, cell-based; in short: as §3
[9] = target: T1, Epidermal growth factor receptor; test: Inhibition of EGFR phosphorylation in human PC9 cells at 2 uM after 24 hrs by Western blot analysis; type: cell-based; settings: PC-9
In short: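 PC9 cells (3 × 10^5 per 60 mm dish), grown in DMEM with 10% FBS at 37 °C and 5% CO2, were treated 24 h at 2 μM. Lysates were loaded at 40 μg per lane and immunoblotted for EGFR phosphorylation.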

SK-HEP1 [10] = test: Induction of apoptosis in human SKHEP1 cells assessed as DNA fragmentation at 5 uM after 24 hrs by ELISA; type: functional, cell-based
In short: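 DNA fragmentation was measured in SK-Hep-1 cells after 24 h of exposure, using a cell death ELISA kit.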

SK-HEP1 [11] = test: Cytotoxicity against human SKHEP1 cells assessed as cell death after 24 hrs by MTT assay
SK-HEP1 [12] = test: Inhibition of CIP2A expression in human SKHEP1 cells after 24 hrs by Western blot analysis; type: functional, cell-based; in short: as §1
[13] = target: Protein CIP2A (Homo sapiens) (UniProt Q8TCG1); test: Inhibition of CIP2A-mediated PP2A-dependent AKT phosphorylation in human SKHEP1 cells at 5 uM after 30 hrs by Western blot analysis in presence of okadaic acid; type: cell-based; settings: SK-HEP1

T1 sequence (P00533 whole entry): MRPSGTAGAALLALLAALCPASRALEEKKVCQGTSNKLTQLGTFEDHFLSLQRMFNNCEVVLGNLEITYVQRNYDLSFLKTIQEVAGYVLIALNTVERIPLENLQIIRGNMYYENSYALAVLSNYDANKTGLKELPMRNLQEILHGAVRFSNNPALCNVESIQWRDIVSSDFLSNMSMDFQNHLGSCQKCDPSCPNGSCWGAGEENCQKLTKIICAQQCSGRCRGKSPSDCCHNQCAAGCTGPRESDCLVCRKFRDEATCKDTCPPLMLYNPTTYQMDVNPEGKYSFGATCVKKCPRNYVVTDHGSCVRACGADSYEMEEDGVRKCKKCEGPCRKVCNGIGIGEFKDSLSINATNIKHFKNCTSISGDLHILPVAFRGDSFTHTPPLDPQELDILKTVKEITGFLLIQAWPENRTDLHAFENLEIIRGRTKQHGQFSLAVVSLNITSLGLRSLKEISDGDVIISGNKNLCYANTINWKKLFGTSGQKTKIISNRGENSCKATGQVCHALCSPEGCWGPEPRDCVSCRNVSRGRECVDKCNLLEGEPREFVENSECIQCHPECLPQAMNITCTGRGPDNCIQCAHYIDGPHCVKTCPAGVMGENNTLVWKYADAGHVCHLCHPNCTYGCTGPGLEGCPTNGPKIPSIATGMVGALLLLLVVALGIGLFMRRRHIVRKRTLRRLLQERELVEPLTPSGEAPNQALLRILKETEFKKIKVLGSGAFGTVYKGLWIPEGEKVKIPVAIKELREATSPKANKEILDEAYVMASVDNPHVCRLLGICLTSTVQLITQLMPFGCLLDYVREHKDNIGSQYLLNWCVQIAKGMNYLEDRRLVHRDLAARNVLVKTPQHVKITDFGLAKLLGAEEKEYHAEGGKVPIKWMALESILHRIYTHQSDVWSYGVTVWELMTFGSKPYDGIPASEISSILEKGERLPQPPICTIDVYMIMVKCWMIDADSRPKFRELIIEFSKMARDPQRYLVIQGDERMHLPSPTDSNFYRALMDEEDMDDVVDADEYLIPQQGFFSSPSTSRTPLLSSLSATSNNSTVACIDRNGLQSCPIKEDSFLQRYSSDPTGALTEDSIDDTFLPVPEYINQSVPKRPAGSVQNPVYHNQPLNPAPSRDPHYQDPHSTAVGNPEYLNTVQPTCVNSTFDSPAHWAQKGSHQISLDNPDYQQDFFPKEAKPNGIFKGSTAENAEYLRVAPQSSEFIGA

Row | SMILES | inhibition (SK-HEP1 [1]) | IC50 (SK-HEP1 [4]) [µM] | further results
1 | C#Cc1cccc(Nc2nc(Nc3ccc(Oc4ccc(C#N)cc4)cc3)nc3cc(OC)c(OC)cc23)c1 | Active |  | IC50 (SK-HEP1 [2]): 14.5 µM
2 | C#Cc1cccc(Nc2nc(Cl)nc3cc(OC)c(OC)cc23)c1 |  |  | IC50 [3]: > 8 µM
3 | C#Cc1cccc(Nc2ccnc(Cl)n2)c1 | inactive | > 40 | 
4 | COc1cc2nc(Cl)nc(Nc3cccc(Oc4ccc(C#N)cc4)c3)c2cc1OC |  | > 40 | 
5 | C#Cc1cccc(Nc2ccnc(Nc3cccc(C#C)c3)n2)c1 | Active | 3.7 | 
6 | COc1cc2nc(Cl)nc(Nc3ccc(Cl)c(C(F)(F)F)c3)c2cc1OC |  | 8.8 | 
7 | COc1cc2nc(Cl)nc(Nc3cc(C)ccc3F)c2cc1OC |  | > 40 | 
8 | C#Cc1cccc(Nc2nc(Nc3cc(C)ccc3F)nc3cc(OC)c(OC)cc23)c1 | Active |  | IC50 (SK-HEP1 [2]): 4.5 µM
9 | COc1cc2nc(Cl)nc(Nc3ccc(Oc4ccccc4)cc3)c2cc1OC |  | 15.3 | 
10 | FC(F)(F)c1cc(Nc2ccnc(Nc3ccc(Cl)c(C(F)(F)F)c3)n2)ccc1Cl | Active | 13.8 | 
11 | C#Cc1cccc(Nc2nc(NCc3ccccc3)nc3cc(OC)c(OC)cc23)c1 | Active |  | Activity (SK-HEP1 [5]): Active; inhibition [6]: Active; inhibition [7]: Active; Activity (SK-HEP1 [8]): Active; inhibition [9]: inactive; Activity (SK-HEP1 [10]): Active; IC50 (SK-HEP1 [2]): 2.8 µM
12 | C#Cc1cccc(Nc2nc(Nc3ccc(Cl)c(C(F)(F)F)c3)nc3cc(OC)c(OC)cc23)c1 | Active |  | IC50 (SK-HEP1 [2]): 6.8 µM
13 | Clc1nccc(Nc2ccc(Oc3ccccc3)cc2)n1 | inactive | > 40 | 
14 | Clc1nccc(NCc2ccccc2)n1 | inactive | > 40 | 
15 | COc1cc2nc(Cl)nc(Nc3cccc(O)c3)c2cc1OC |  | > 40 | inhibition [6]: inactive; inhibition [7]: inactive; Activity (SK-HEP1 [8]): inactive
16 | COc1cc2nc(Cl)nc(Nc3cccc(Cl)c3)c2cc1OC |  | 16.5 | 
17 | C#Cc1cccc(Nc2nc(Nc3cccc(Cl)c3)nc3cc(OC)c(OC)cc23)c1 | Active |  | IC50 (SK-HEP1 [2]): 7.1 µM
18 | Clc1cccc(Nc2ccnc(Cl)n2)c1 | inactive | > 40 | 
19 | C#Cc1cccc(Nc2nc(Nc3cccc(Oc4ccc(C#N)cc4)c3)nc3cc(OC)c(OC)cc23)c1 | Active |  | IC50 (SK-HEP1 [2]): 3.9 µM
20 | COc1cc2nc(Cl)nc(NCc3ccccc3)c2cc1OC |  | 19.8 | 
21 | FC(F)(F)c1cc(Nc2ccnc(Cl)n2)ccc1Cl | inactive | > 40 | 
22 | C#Cc1cccc(Nc2nc(Nc3ccc(Oc4ccccc4)cc3)nc3cc(OC)c(OC)cc23)c1 | Active |  | Activity (SK-HEP1 [11]): Dose-dependent effect; inhibition (SK-HEP1 [12]): Dose-dependent effect; Activity (SK-HEP1 [5]): Active; inhibition [6]: Active; inhibition [7]: Active; Activity (SK-HEP1 [8]): Active; inhibition [9]: inactive; inhibition [13]: inactive; Activity (SK-HEP1 [10]): Active; IC50 (SK-HEP1 [2]): 2.8 µM
23 | C#Cc1cccc(N(C)c2nc(Cl)nc3cc(OC)c(OC)cc23)c1 |  | 12.3 | 
24 | COc1cc2nc(Cl)nc(Nc3ccc(O)c(C)c3)c2cc1OC |  | > 40 | 
